Assay outcomes: PubChem BioAssay, Broad Institute
Rows were chosen to be rich in hits. Some 2.5% of all compounds tested hit in one or more screens of this group.
E-sel inducer: E-selectin induction in HUVECs, primary screen, imaging, HUVEC, immunofluorescence imaging, single point; P16581; normalized: neutral wells 0, TNF-alpha wells 100; activation, % at 7.58 µM; hit rate 0.37% among 260,000; AID 686992, 2013;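 active means mean E-selectin-positive cell signal at least 10% of the positive control, reached in at least 60% of replicates, without over 20% cell loss; inconclusive means no rule given, readout overlaps actives, possibly toxicity-flagged; inactive means the rest, including those meeting only one limit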
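Assay system: HUVEC, human umbilical vein endothelial cells / Amount: 3,000 HUVEC/well / Controls: TNF-alpha positive control, DMSO neutral control / Compound dosing: single concentration / Medium: EGM-2 over gelatin coat / Evaluation: percent E-selectin-positive cells / Signal: immunofluorescence imaging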
S100A4 inh HTS: inhibitors of S100A4-myosin IIA peptide binding, primary screen, biochemical, fluorescence polarization, TAMRA-MyoIIA peptide. AID 652163, 2013. hit rate 0.14% among 360,000. inhibition, % at 10.7 µM. Protein S100-A4 (Homo sapiens), P26447;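 active means mean inhibition of at least 70% across replicates, with every replicate also reaching that level; inconclusive means mean inhibition reaches 70% but some replicates fall short; inactive means mean inhibition below 70%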
Target sequence (P26447 whole entry, looked up): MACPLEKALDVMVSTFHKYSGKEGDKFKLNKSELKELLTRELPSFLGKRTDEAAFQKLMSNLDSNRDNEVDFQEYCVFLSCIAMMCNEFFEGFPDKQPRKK
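Test system: S100A4 monomer protein; Medium: HEPES pH 7.2 with CaCl2, KCl, NaCl, DTT, Triton; Probe or stimulus: TAMRA-labelled myosin IIA heavy-chain peptide probe, 5 nM; Doses: one dose per compound; Times: polarization read 5 min after assay mix addition, stable 5–60 min; Benchmarks: neutral control DMSO, positive control TFP.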
miR-122 sensor: miR-122 Renilla sensor signal increase in Huh7, primary screen, miR-122 inhibitor project, cell-based, single point, plate reader | Huh7 miR-122 Renilla luciferase sensor, 48 h; neutral wells = 0, positive control = 100 | activation (reporter increase), % at 12.5 µM | hit rate 0.3% among 340,000;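 active means mean replicate activation score at least 90 and every replicate individually at or above 90; inconclusive means only one of the two criteria met; inactive means neither criterion met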;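 further: higher luciferase means less miR-122 activity so hits act as miR-122 inhibitors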
FGF22 binding-1: binders of human FGF22 protein, primary screen, FGF22 synaptogenesis inhibitor project, biophysical, thermal shift, single point | Fibroblast growth factor 22 (Homo sapiens), Q9HCT0 | recombinant FGF22 thermal shift, SYPRO orange fluorescence; percent of sucrose octasulfate shift, DMSO zero | activity (Tm shift, normalised), % at 9.99 µM | hit rate 1.5% among 340,000;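 active means mean Tm shift, scaled 0 neutral to 100 positive control, at about 1.3% or above, every replicate too, limit read from the data; inconclusive means no clear call, values can overlap the other calls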
Target sequence (Q9HCT0 whole entry, looked up): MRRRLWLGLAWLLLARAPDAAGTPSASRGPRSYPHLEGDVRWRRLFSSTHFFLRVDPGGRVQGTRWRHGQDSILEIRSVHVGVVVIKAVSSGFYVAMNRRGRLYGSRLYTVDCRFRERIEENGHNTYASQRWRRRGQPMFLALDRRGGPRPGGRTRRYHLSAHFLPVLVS
SIRT5 block: SIRT5 desuccinylase inhibitors, primary screen, biochemical, fluorescence imaging, single point, set 5; NAD-dependent protein deacylase sirtuin-5, mitochondrial (Homo sapiens), Q9NXA8; Purified SirT5, succinyl-peptide AMC, trypsin-coupled fluorescence; inhibition, % at 15 µM; hit rate 1.1% among 330,000; AID 652115, 2013; in the data active means inhibition above about 15%; inconclusive means no clear call, values can overlap the other calls
FGF22 binding-2: binders of human FGF22 protein, dose response, FGF22 synaptogenesis inhibitor project, biophysical, thermal shift, cherry-pick retest | shares compounds with FGF22 binding-1 | recombinant FGF22 thermal shift, SYPRO orange fluorescence | thermal shift activity, °C (ΔTm) at 38 µM | hit rate 2% among 1,000 | AID 720646, 2013;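 active means fitted rise in melting shift crosses a set limit at or below the top valid dose tested; inconclusive means flat fit at mid-level activity, or a poor quality fit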
SYPRO no-protein: compound-only thermal shift signal without protein, dose response, artefact control for FGF22 binder project, biochemical, cherry-picked samples, RT-PCR instrument. AC50, µM (titrated, usually from 38 µM). compound-only SYPRO orange thermal shift counter-screen, no protein. shares compounds with FGF22 binding-1. AID 743019, 2013. hit rate 2% among 1,000;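 active means rising signal whose fitted curve reaches the 0.54 level within the top valid dose, showing a melting point, actives reach about 13 µM in these data; inactive means the rest, including activity in the opposite direction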; further: value is where the raw curve crosses a fixed level and not half-maximal
Numbers stand for hits; ! = a repeat was not active.

COc1ccc(CCNS(=O)(=O)CCNC(=O)c2ccc3c(c2)OCO3)cc1 was read as E-sel inducer inactive, S100A4 inh HTS inactive, miR-122 sensor inactive, FGF22 binding-1 11.3, SIRT5 block inactive, FGF22 binding-2 inactive and SYPRO no-protein inactive.
CCc1ccc(N2CC(C(=O)OCC(=O)Nc3ccc(C(C)=O)cc3)CC2=O)cc1 (centres undefined) was read as E-sel inducer inactive, S100A4 inh HTS inactive, FGF22 binding-1 1.9, SIRT5 block inactive, FGF22 binding-2 inactive and SYPRO no-protein inactive.
Screening CCOC(=O)c1sc(NC(=O)Nc2ccccc2)cc1C returned E-sel inducer inactive, S100A4 inh HTS inactive, FGF22 binding-1 2.1, SIRT5 block inactive, FGF22 binding-2 inactive and SYPRO no-protein inactive.
`CNC(=O)C[C@@H]1CC[C@@H]2[C@@H](COc3ccc(NC(=O)Nc4cccc(C)c4)cc3C(=O)N2C)O1` gave E-sel inducer inactive, S100A4 inh HTS inactive, miR-122 sensor inactive, FGF22 binding-1 inactive and SIRT5 block inactive.
Screening O=C(C[C@H]1CC[C@H]2[C@@H](COC[C@H](O)CN2Cc2cc(F)cc(F)c2)O1)NC1CCC1 returned E-sel inducer inactive, S100A4 inh HTS inactive, miR-122 sensor inactive and SIRT5 block inactive.
Screening CNC(=O)C[C@H]1CC[C@@H]2[C@H](COc3ccc(NC(=O)c4ccccc4OC)cc3C(=O)N2C)O1 returned E-sel inducer inactive, S100A4 inh HTS inactive, miR-122 sensor inactive, FGF22 binding-1 2.6, SIRT5 block inactive, FGF22 binding-2 inactive and SYPRO no-protein inactive.
`CCS(=O)(=O)NCCNc1ccc([N+](=O)[O-])cc1` gave E-sel inducer inactive, S100A4 inh HTS inactive, miR-122 sensor inactive, FGF22 binding-1 1.5, SIRT5 block inactive, FGF22 binding-2 inactive and SYPRO no-protein inactive.
C[C@H](CO)N1C[C@H](C)[C@H](CN(C)CC2CCCCC2)Oc2c(NC(=O)Nc3ccc4c(c3)OCO4)cccc2C1=O was read as E-sel inducer inactive, S100A4 inh HTS inactive, miR-122 sensor inactive, FGF22 binding-1 1.4, SIRT5 block inactive, FGF22 binding-2 inactive and SYPRO no-protein inactive.
`CO[C@H]1CC[C@@H]2CCN(C)C(=O)[C@@H](C)[C@@H](OC)CN(C)C(=O)c3cccc(C#N)c3OC[C@@H]1O2` gave E-sel inducer inactive, S100A4 inh HTS inactive, FGF22 binding-1 inactive and SIRT5 block inactive.
Screening Cc1ccccc1S(=O)(=O)N[C@@H]1CC[C@H](CCn2cc(-c3ccc(F)cc3)nn2)O[C@H]1CO returned E-sel inducer inactive, S100A4 inh HTS inactive, miR-122 sensor inactive, FGF22 binding-1 inactive and SIRT5 block inactive.
For O=C(NC[C@@H]1CC[C@H]2[C@H](CN2Cc2ccccc2F)O1)C1CC1 the results were S100A4 inh HTS inactive and SIRT5 block inactive.
For O=C(c1ccccn1)N1C[C@H]2[C@@H](c3ccccc31)[C@@H](CO)N2C(=O)c1ccccn1 the results were E-sel inducer inactive, S100A4 inh HTS inactive, miR-122 sensor inactive, FGF22 binding-1 11, SIRT5 block inactive, FGF22 binding-2 inactive and SYPRO no-protein inactive.
`CN(C)CC(=O)Nc1ccc2c(c1)[C@H]1C[C@@H](CC(=O)NCC3CC3)O[C@H](CO)[C@H]1O2` gave E-sel inducer inactive, S100A4 inh HTS inactive, miR-122 sensor inactive, FGF22 binding-1 1.3, SIRT5 block inactive, FGF22 binding-2 inactive and SYPRO no-protein inactive.
